The source of these data is ChEMBL document CHEMBL2029262, “Receptor-ligand interaction-based virtual screening for novel Eg5/kinesin spindle protein inhibitors” (J Med Chem, 2012).

Active and inactive are the calls of the source. The calls are words filed in the database; no cut-off is given here.

Assay [1] deals with HT-29. Kind of assay: Growth inhibition of human HT-29 cells after 2 days by MTT assay. The format is functional. The essentials: (§1)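 DU145 or HT29 cells in RPMI 1640 with 10% heat-inactivated FBS, 37 °C, 5% CO2. Seeded at 3 × 10^3 cells/well, exposed to a range of compound concentrations in duplicate for two days. Read-out was MTT-type tetrazolium dye for up to 4 h, overnight solubilization of formazan, then OD at 570 nm. GI50 was derived.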
For orientation: Tetrazolium assays rely on reduction of a dye to a coloured formazan, in cell work by metabolically active cells.

Assay [2] deals with DU-145. Description: Growth inhibition of human DU145 cells after 2 days by MTT assay. In kind it is functional. The essentials:
as §1

The target in assay [3] is T1, Kinesin-like protein KIF11 (Homo sapiens) (UniProt P52732).
T1 sequence (whole entry): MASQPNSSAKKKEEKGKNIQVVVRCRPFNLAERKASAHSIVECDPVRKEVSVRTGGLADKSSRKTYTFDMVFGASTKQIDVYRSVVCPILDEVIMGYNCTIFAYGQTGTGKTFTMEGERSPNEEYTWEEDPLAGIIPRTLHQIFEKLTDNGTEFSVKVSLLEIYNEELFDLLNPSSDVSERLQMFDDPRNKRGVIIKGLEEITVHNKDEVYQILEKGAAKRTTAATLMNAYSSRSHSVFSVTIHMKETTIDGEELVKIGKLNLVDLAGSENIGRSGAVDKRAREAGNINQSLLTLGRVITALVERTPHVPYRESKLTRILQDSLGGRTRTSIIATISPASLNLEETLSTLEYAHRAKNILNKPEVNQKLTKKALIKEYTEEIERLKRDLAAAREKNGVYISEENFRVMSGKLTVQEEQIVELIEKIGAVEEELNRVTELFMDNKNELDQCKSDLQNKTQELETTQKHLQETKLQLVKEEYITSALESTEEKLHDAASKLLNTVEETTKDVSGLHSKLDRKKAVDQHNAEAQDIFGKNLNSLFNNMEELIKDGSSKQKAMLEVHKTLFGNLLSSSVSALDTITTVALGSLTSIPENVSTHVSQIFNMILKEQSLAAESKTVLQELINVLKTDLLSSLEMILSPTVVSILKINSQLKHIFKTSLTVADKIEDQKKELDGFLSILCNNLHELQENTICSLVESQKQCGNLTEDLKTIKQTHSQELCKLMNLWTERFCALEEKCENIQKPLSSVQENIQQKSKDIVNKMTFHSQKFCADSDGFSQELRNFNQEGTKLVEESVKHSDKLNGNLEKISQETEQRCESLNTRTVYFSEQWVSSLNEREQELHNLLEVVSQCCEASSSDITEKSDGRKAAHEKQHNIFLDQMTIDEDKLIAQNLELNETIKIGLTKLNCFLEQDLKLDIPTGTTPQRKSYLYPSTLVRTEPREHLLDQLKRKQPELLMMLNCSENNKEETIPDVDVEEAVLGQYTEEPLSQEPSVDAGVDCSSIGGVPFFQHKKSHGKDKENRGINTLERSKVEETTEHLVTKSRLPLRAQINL
Description: (§2) Inhibition of Eg5 ATPase activity by pyruvate kinase/lactate dehydrogenase-linked assay. Further details: concentration or dose not given beside the values. Summed up: (§3)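 Basal steady-state ATPase of 200 nM Eg5 2–368, measured by pyruvate kinase/lactate dehydrogenase coupling in ACES buffer pH 6.9 with Mg acetate, EGTA, EDTA and β-mercaptoethanol, at 25 °C with up to 2.0% DMSO. STLC was the positive control. Each concentration was run in triplicate and reported as mean ± SD to give IC50.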

The target of assay [4] is T2, Kinesin-like protein KIF11 (Homo sapiens, UniProt P52732).
T2 sequence (P52732 whole entry): T1 sequence (whole entry)
The assay is described as §2. The essentials:
as §3

The target of assay [5] is T3, Kinesin heavy chain isoform 5A (Homo sapiens, UniProt Q12840).
T3 sequence (Q12840 whole entry): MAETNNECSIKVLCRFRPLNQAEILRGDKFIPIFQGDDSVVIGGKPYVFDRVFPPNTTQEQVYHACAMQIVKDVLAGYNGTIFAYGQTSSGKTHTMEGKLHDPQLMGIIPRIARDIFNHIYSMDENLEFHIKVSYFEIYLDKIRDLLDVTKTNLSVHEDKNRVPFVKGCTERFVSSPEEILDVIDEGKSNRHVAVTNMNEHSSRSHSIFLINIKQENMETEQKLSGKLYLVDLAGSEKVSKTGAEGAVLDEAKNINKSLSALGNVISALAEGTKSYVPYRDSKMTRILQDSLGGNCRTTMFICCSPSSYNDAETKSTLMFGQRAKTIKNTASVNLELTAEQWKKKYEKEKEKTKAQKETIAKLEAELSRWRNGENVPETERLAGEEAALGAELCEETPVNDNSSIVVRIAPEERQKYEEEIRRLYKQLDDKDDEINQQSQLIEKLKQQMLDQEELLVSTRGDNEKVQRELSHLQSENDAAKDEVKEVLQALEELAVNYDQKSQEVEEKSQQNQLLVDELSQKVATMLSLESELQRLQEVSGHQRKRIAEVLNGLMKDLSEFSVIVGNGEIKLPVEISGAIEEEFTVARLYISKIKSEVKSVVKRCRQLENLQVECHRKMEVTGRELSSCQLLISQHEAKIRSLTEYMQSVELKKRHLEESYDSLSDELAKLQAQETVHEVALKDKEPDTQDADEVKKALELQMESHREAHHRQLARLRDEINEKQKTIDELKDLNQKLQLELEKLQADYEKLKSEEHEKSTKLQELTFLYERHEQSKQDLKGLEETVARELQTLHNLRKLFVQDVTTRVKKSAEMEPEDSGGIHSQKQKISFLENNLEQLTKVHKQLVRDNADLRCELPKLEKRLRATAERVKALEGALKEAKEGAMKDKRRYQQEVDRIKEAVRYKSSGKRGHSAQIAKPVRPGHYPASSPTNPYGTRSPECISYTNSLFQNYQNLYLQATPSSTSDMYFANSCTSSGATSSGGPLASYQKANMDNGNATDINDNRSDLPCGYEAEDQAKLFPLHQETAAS
Description: Inhibition of human Kif5A ATPase activity by pyruvate kinase/lactate dehydrogenase-linked assay. Summed up: (§4)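 HsKif5A or HsKif5C ATPase measured with the same pyruvate kinase/lactate dehydrogenase-linked format, at 25 °C in ACES buffer pH 6.9 with up to 2.0% DMSO. Concentrations were run in triplicate.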

Assay [6] addresses T4, Kinesin heavy chain isoform 5C (Homo sapiens, UniProt O60282).
T4 sequence (O60282 whole entry): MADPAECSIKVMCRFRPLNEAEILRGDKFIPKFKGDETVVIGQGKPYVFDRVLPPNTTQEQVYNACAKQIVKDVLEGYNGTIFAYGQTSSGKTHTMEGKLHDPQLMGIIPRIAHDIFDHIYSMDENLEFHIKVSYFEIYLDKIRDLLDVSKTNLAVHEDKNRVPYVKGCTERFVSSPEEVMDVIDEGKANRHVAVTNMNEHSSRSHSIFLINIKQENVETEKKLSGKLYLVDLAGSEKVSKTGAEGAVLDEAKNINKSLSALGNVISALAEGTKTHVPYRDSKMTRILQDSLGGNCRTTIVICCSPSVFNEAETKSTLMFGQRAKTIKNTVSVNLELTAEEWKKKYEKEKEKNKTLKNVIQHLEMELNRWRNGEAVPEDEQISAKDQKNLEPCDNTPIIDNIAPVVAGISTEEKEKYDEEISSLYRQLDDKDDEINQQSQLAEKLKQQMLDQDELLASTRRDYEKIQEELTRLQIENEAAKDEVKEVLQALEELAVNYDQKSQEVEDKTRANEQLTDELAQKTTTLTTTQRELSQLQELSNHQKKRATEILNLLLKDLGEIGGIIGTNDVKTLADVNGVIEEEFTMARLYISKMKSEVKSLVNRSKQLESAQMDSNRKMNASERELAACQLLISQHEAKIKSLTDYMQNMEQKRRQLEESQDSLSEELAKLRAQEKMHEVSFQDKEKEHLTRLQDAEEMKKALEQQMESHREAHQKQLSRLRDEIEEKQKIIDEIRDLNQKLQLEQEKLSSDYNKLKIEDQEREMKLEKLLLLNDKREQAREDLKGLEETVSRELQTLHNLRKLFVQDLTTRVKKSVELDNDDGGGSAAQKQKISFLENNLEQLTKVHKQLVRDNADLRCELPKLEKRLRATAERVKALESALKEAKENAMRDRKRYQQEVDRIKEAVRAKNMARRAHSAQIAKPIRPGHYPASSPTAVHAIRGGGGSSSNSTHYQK
Kind of assay: Inhibition of human Kif5C ATPase activity by pyruvate kinase/lactate dehydrogenase-linked assay. Summed up:
as §4

Assay [7] has as its system HeLa. Kind of assay: Induction of monoastral spindle formation in human HeLa cells at 25 uM after 8 hrs by immunofluorescence assay. In kind it is functional, cell-based. The essentials:
(§5)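 HeLa cells grown in D-MEM with 10% fetal calf serum on poly-D-lysine-coated coverslips and allowed to adhere at least 36 h. Compounds were diluted in medium from 25 mM DMSO stocks and applied for 8 h. Cells were fixed in 2% paraformaldehyde, permeabilized with 0.2% Triton X-100, and stained for β-tubulin and centromeres, with DAPI for DNA. Mitotic cells with monoastral versus bipolar spindles were counted by epifluorescence microscopy.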

Assay [8] deals with HeLa. Description: Induction of monoastral spindle formation in human HeLa cells assessed as interphase cells with cortical MT bundles at 25 uM after 8 hrs by immunofluorescence assay. In kind it is functional, cell-based.
Assay [9] relates to DU-145. Description: Selectivity ratio of GI50 for human DU145 cells to GI50 for human HT29 cells. The format is functional.
The test system of assay [10] is HeLa. Kind of assay: Induction of monoastral spindle formation in human HeLa cells at 50 uM after 8 hrs by immunofluorescence assay. The format is functional. Summed up: as §5
Assay [11] concerns HeLa. Description: Induction of monoastral spindle formation in human HeLa cells assessed as cells with misaligned chromosomes at 25 uM after 8 hrs by immunofluorescence assay. The format is functional, cell-based.

In general, GI50 refers to the concentration at which growth is held to half of that of the control. Usually inhibition stands for the percentage by which the read-out fell short of the control. For orientation: IC50 means the point on the concentration scale where inhibition reaches its midpoint. For the compound `COC(=O)c1c(C)oc2c1cc(NS(=O)(=O)c1ccc(C(=O)O)cc1)c1ccccc12`, the GI50 entry in [1] and in assay [2] was “inactive” each time. In assay [3] (concentration not given here), this compound gave an inhibition of 80%. The figures for the IC50 in assay [4] (read-out: IC50), in assay [5] and in [6] were 79.1 µM, “Not Active” and “Not Active”, respectively. In addition, the result in assay [7] was inactive.
`O=C(O)CSc1cc(NS(=O)(=O)c2ccc(C(=O)O)cc2)c2ccccc2c1O`: the GI50 in [1] (HT-29, 48 h) turned out to be 4.4 µM; in [2] (DU-145, 48 h), 21 µM. In addition, in assay [4], the IC50 entry is “Not Active”. Also, the outcome in assay [8] was Active.
As to `Cc1ccsc1CCN1C(=S)N(c2ccc(F)cc2)C(=O)C1CC(=O)Nc1ccc(F)cc1` (stereo unspecified), the GI50 in assay [1] (HT-29, 48 h) amounted to 16.7 µM; in assay [2] (DU-145, 48 h), 31 µM. Also, the inhibition in [3] (concentration not given here) came out at 80%. Moreover, the IC50 in assay [4] (read-out: IC50) is 0.6 µM; in [5], “Not Active”; in assay [6] it was “Not Active”. In [9], the RatioGI50 is reported as 2. Further, in assay [7], the result was Active.
Take `COc1ccc(N2C(=O)C(CC(=O)Nc3ccccc3)N(CCc3cccs3)C2=S)cc1` (stereo unspecified): the GI50 came to 17.7 µM in assay [1] (HT-29, 48 h) and 34.3 µM in assay [2] (DU-145, 48 h). In assay [3] (concentration not given here), this compound came in with an inhibition of 60%. Moreover, the IC50 in assay [4] (read-out: IC50) was 1 µM; in [5], “Not Active”; in [6], “Not Active”. Moreover, the RatioGI50 in [9] came out at 2. The same compound had an Activity in assay [10] of 50%.
On to `Cc1ccc2c(c1)-c1cc(C)nn1C(c1ccccc1F)N2` (stereo unspecified), for which the GI50 entry in [1] and in assay [2] was “inactive” each time. The same compound registered an inhibition in [3] (concentration not given here) of 60%. In addition, the results for the IC50 in [4] (read-out: IC50), in assay [5] and in [6] were 6.3 µM, “Not Active” and “Not Active”, respectively. Further, the result in assay [7] was inactive.
For the compound `Cc1cc(F)ccc1S(=O)(=O)N(C(=O)C1CCCCC1)c1ccc2oc(=O)sc2c1`, the GI50 in assay [1] (HT-29, 48 h) came to 19.4 µM; in assay [2] (DU-145, 48 h), 41.2 µM. Also, in assay [4], the IC50 entry is reported as “Not Active”. For the same compound, the result in assay [7] was inactive.
As for `Cc1ccc(-n2c(=O)[nH]c3c(C(N)=O)nc(-c4ccc(F)cc4F)nc32)cc1C`, the GI50 was 9.3 µM in [1] (HT-29, 48 h) and 8.7 µM in [2] (DU-145, 48 h). Further, the inhibition in assay [3] (concentration not given here) was found to be 60%. The IC50 in assay [4] (read-out: IC50) is 41.5 µM; in assay [5] (read-out: IC50), 50 µM; in assay [6] (read-out: IC50), 50 µM. For the same compound, the outcome in assay [7] was inactive.
As to `COC(=O)c1c(NC(=O)c2ccccc2Br)sc(C)c1C`, the GI50 in [1] (HT-29, 48 h) was 33.7 µM; in assay [2] (DU-145, 48 h), more than 100 µM. In addition, the inhibition result in assay [3] is “inactive”. For the same compound, in assay [11], the result was Active.
As to `COc1ccc(NC(=O)CC2C(=O)N(c3ccccc3)C(=S)N2CCc2sccc2C)cc1` (stereo unspecified), the GI50 in [1] (HT-29, 48 h) was found to be 19.6 µM; in assay [2] (DU-145, 48 h), 42.3 µM. For the same compound, in assay [3] (concentration not given here), the inhibition was found to be 60%. The IC50 was 2.4 µM in [4] (read-out: IC50), “Not Active” in assay [5] and “Not Active” in [6]. In addition, in assay [9], the RatioGI50 turned out to be 2.
